# Calb FLC: C. albicans growth modulation with fluconazole; actives 0.57% (n = 300,000); growth inhibition, % (test concentration not listed); AID 1979; C. albicans CaCi-2 (fluconazole-resistant clinical isolate) + fluconazole, Alamar Blue growth, 48 h;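 active = growth inhibition above about 58% in most replicates, limit read from the data, passing the limit was not always enough; inconclusive = exactly half the replicates above a set limit; inactive = most replicates below a set limit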;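 note: all wells also contain fluconazole at 8 µg/ml as a sub-toxic cotreatment; 0% = median of DMSO wells and 100% = median of geldanamycin control wells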
# Lmaj promast: inhibitors of Leishmania major promastigote growth | inhibition, % at 10 µM | actives 9% (n = 200,000) | Leishmania major promastigotes, resazurin fluorescence viability; in the data active = inhibition above about 50%;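 note: promastigotes grown with compound for 44 hours at 28 °C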
# NALP3 yeast inh: inhibitors of NALP3 inflammasome in yeast; inhibition, % at 10 µM; actives 0.39% (n = 330,000); Yeast reconstituted NLRP3/ASC/caspase-1, beta-gal luminescence, 24 h;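 active = inhibition of 50% or more; inactive = inhibition below 50%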;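 note: plate controls were induced DMSO wells for no effect and uninduced yeast grown without galactose for full effect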
# NALP1 yeast inh: inhibitors of NALP1 inflammasome in yeast; actives 0.61% (n = 280,000); S. cerevisiae NALP1/ASC/caspase-1 growth, X-gal OD620, 72 h; inhibition, % at 10 µM; AID 2071; in the data active = inhibition mostly above about 24%, no sharp cut-off; inactive = mostly below about 32%
# PolyA inhibitor: blocks polyadenylation in yeast reporter cells; S. cerevisiae SKY197-pL101 polyadenylation reporter, beta-gal luminescence; efflux-impaired pdr1/pdr3 knockout yeast; score 100 = 6 SD above DMSO; activity score, % at 12 µM; actives 0.02% (n = 300,000); AID 1875;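 active = lowest replicate activity score at least 50, where 100 means six control SD above control mean; inconclusive = lowest score under 50 but half or more replicates reach 50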;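 note: yeast exposed to compound for 9 h at 30 °C; higher score means more reporter readthrough which indicates perturbed polyadenylation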
# T cruzi inh: T. cruzi replication inhibition. actives 1.4% (n = 300,000). AID 1885. T. cruzi beta-gal in NIH3T3, luminescence, 90 h. inhibition, % (no concentration beside the values);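 active = mean inhibition across valid replicates above about 55%, limit read from the data; inconclusive = mean below that limit but half or more replicates reach it; inactive = mean below it, under half of replicates reach it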;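 note: signal also drops with host cell toxicity which is not excluded here; 0% = plate median of DMSO wells and 100% = zero luminescence signal; higher percent means less beta-gal luminescence so fewer parasites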
#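 assay system = mouse NIH/3T3 fibroblasts infected with β-gal-expressing T. cruzi Tulahuen C4 | input = 5,000 NIH/3T3 host cells per well | buffer or medium = DMEM plus 2% FBS | timing = 3 h host attachment, then at least 90 h co-culture | measured by = GalScreen luminescence, 60 min | evaluation = luminescence reflecting intracellular parasite burden, expressed as percent inhibition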
# Numbers without * were called inactive; ? = inconclusive; . = no result shown. The full list was thinned out, with hits kept by preference.
SMILES,Calb FLC,Lmaj promast,NALP3 yeast inh,NALP1 yeast inh,PolyA inhibitor,T cruzi inh
CC(=O)COc1cc(C)cc2oc(=O)cc(-c3ccccc3)c12,2.6,-2.4,23.0,9.6,14.3,-2.6
c1ccc(C2=Nc3ccccc3SC2c2nc3ccccc3[nH]2)cc1 (configuration not stated),-9.6,16.9,-3.4,.,-22.3,-17.5
O=[N+]([O-])c1ccccc1/C=C/CN1CCCCC1,2.8,74.7*,12.5,30.1,8.5,-5.6
CCN(CC)S(=O)(=O)c1cccc(NC(=O)c2ccc(Sc3nncn3C)c([N+](=O)[O-])c2)c1,1.3,-8.4,3.7,-2.7,-13.0,0.4
Cn1c(=O)c2c(-c3ccc(OC(F)F)cc3)cc(-c3ccccc3)nc2n(C)c1=O,-7.8,.,1.1,.,-14.0,13.0
COc1cc(/C=C2/SC(=S)NC2=O)ccc1OS(=O)(=O)c1ccc(C)cc1,49.0,11.1,4.9,6.4,-26.0,-23.9
Brc1ccc(OCCCN2CCOCC2)cc1,6.6,94.5*,41.6,5.2,10.7,7.5
CC(=O)n1cc([C@H]2C=C(C(=O)Nc3ccccc3)O[C@@H](OCc3ccc(CO)cc3)C2)c2ccccc21,-1.4,60.0*,8.0,4.1,6.3,50.0
CCOC(=O)c1ccc(NC(=O)CN2C(=O)NC3(CCCCCCC3)C2=O)cc1,.,.,7.2,.,.,.
O=C(NCCCn1ccnc1)/C(=C\c1ccccc1Cl)NC(=O)c1ccccc1,-4.8,.,9.7,16.8,7.6,1.3
O=[N+]([O-])c1ccc(COc2ccc(-c3[nH]ncc3-c3ccc(Cl)cc3)c(O)c2)cc1,-3.3,73.3*,-6.6,17.6,4.2,38.0
CCCCCCCOC(=O)c1nc(Cl)c(Cl)c(N)c1Cl,7.3,2.1,-8.2,44.3,-15.2,-0.3
O=C(NC1CCCC1)c1ccc([N+](=O)[O-])s1,-4.2,98.0*,10.7,-13.8,-3.8,72.4*
CCN1CCN(c2ncnc3c2cnn3-c2ccccc2)CC1,-9.6,-2.8,9.8,-6.2,0.9,8.1
Cc1ccnc(N2C3CCC2CC(O)(c2ccccc2)C3)n1 (configuration not stated),-2.6,3.2,21.0,-6.7,10.5,-8.7
CC1(C)CC(NC(=O)c2c(N)no[n+]2[O-])CC(C)(C)N1,-2.8,3.7,4.3,-13.5,0.0,-18.7
COc1ccccc1N1CCN(C(=O)CCN2C(=O)c3cccc4cccc(c34)C2=O)CC1,0.2,-4.1,4.4,44.7*,-17.2,10.7
O=C(NCc1ccco1)c1ccc(N2CCCCC2)c([N+](=O)[O-])c1,2.7,63.5*,23.6,45.9,-10.2,26.8
Cc1cc(C)c(Cc2c(C)nc3c(C(=O)NCc4ccco4)cnn3c2C)c(C)c1,24.0,19.4,23.1,41.7*,-12.3,58.7*
O=C(Nc1cnn(Cc2ccc(F)cc2)c1)c1noc2c1CCCC2,5.6,100.0*,26.1,0.7,-13.5,-8.2
CCn1c(COc2ccc(Cl)cc2)nnc1SCC(=O)Nc1ccc2c(c1)OCCO2,1.5,3.4,4.2,38.1*,2.6,-8.7
O=C(Nc1ccccc1)c1ccc(NC2CCCCC2)c(S(=O)(=O)N2CCOCC2)c1,13.9,61.1*,-8.5,9.5,-10.0,40.2
Cc1[nH]n2c(=O)c3c(nc2c1-c1ccccc1)CCC3,34.4,22.3,2.8,11.1,?,3.3
O=C(CSc1ccc(Cl)cc1)Nc1ccc(NC(=O)c2ccco2)cc1,-12.2,4.2,-4.8,24.1,-32.5,-11.6
COc1cc(OC)nc(Oc2ccc(N)c(C)c2)n1,-5.8,.,-24.2,-8.9,-3.6,-20.5
SMILES,Calb FLC,Lmaj promast,NALP3 yeast inh,NALP1 yeast inh,PolyA inhibitor,T cruzi inh
COc1cc(C(=O)O/N=C(\N)Cc2ccc([N+](=O)[O-])cc2)cc(OC)c1OC,8.3,.,-17.6,0.1,12.9,2.2
CC(C)N1CCc2c(sc(NC(=O)c3ccc([N+](=O)[O-])o3)c2C(N)=O)C1,-1.3,.,17.3,10.5,-8.6,20.0
C=CC[C@@H](CC(=O)NCCO)C(=O)N[C@@H](C)COC(=O)[C@H](CC=C)CC(=O)OC(C)(C)C,.,.,25.0,.,.,.
CS(=O)(=O)N1CCc2cc(-c3csc(NC(=O)Cc4ccccc4)n3)ccc21,7.4,24.9,8.9,-8.3,-3.6,55.4*
O=S(=O)(c1ccc(F)cc1)N1CCC(N2CCCC2)CC1,.,43.5,22.6,34.5,.,.
O=C(C1CCCN(CCCc2ccccc2)C1)N1CCCCCC1 (configuration not stated),-21.8,71.0*,5.7,5.8,11.3,40.2
Cc1cccc(Sc2nc(-c3ccccc3)ncc2C(=O)O)c1,108.7*,-6.7,3.6,-0.8,-2.5,11.5
Cc1ccc(-c2nnc(Nc3ccc4c(c3)OCO4)c3ccccc23)cc1S(=O)(=O)NCCO,43.3,76.8*,-8.4,16.7,1.9,18.5
COc1cc(/C=C/C(=O)c2ccc(C)cc2)ccc1OCC#N,-3.0,97.8*,25.3,.,-23.7,0.6
O=S(=O)(c1ccccc1)N1CCCc2ccccc21,-15.2,.,-12.7,-56.2,11.6,4.6
CC1(CC(=O)Nc2ccccc2)NC(=S)N(c2ccccc2)N1 (configuration not stated),-20.9,-4.6,8.0,-22.8,7.2,-4.8
O=c1c2ccccc2nc(SCCN2CCCCC2)n1CCc1ccccc1,10.1,85.5*,23.2,10.1,2.0,62.8*
Cc1sc(N)nc1-c1ccc(Oc2ccccc2)cc1,3.6,.,37.4,95.4*,-49.7,1.7
Cc1cc(C)n(CC(O)Cn2c3ccccc3c3ccccc32)n1 (configuration not stated),10.5,5.5,18.3,15.5,-3.0,13.4
COc1ccc(C(=O)C(CN2CCCC2)c2ccccc2)cc1 (configuration not stated),79.7*,100.4*,16.4,15.9,-6.4,3.3
OC(CNc1ccccc1)COc1ccc(OCC(O)CNc2ccccc2)cc1 (configuration not stated),12.7,65.9*,14.1,-32.8,0.4,62.5*
Cc1cccc(N2CCN(C(=O)c3cc(S(=O)(=O)N(C)C)ccc3N3CCCC3)CC2)c1C,9.7,53.8*,12.4,-17.6,2.5,29.6
CCn1c(=N)n(CC(=O)C23CC4CC(CC(C4)C2)C3)c2ccccc21,-3.1,62.1*,-2.2,26.9,-7.1,57.6*
CN1CCN(CCCNC(=O)c2ccc(/C=C3\Oc4ccccc4N(Cc4ccccc4F)C3=O)cc2)CC1,32.5,.,12.2,18.3,-1.2,25.0
COc1ccc(C(C(=O)NC2CCCCC2)N(Cc2cccs2)C(=O)Cc2c[nH]c3ccccc23)cc1 (configuration not stated),68.0,49.5,5.1,11.9,-7.7,40.6
Cc1ccc(NC(=O)CNC(=O)c2cccs2)cc1S(=O)(=O)Nc1ccc(Cl)cc1,8.4,56.9*,.,22.0,-7.6,9.0
